This note sets out measurements from ChEMBL document CHEMBL1126713, “Nonpeptide angiotensin II receptor antagonists. 1. Synthesis and in vitro structure-activity relationships of 4-[[[(1H-pyrrol-1-ylacetyl)amino]phenyl]methyl]imidazole derivatives as angiotensin II receptor antagonists” (J Med Chem, 1993).

For assay [1], the target named is T1, Type-1 angiotensin II receptor B (Rattus norvegicus) (UniProt P29089).
T1 sequence (whole entry): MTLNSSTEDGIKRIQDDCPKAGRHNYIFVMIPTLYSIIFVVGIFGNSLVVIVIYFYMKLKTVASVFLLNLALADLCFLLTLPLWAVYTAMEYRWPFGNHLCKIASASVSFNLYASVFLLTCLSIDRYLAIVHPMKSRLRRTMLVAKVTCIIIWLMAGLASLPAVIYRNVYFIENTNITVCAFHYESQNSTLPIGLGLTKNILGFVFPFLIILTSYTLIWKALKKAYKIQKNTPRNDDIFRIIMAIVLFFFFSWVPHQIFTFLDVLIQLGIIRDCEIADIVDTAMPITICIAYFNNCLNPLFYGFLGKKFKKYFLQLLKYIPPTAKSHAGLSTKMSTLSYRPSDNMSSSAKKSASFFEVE
As to the kind of experiment: Binding affinity against angiotensin II (AT1 receptor) from rat liver expressed as % inhibition at 10 e -7 M.

Assay [2] addresses T2, Type-1 angiotensin II receptor B (Rattus norvegicus, UniProt P29089).
T2 sequence (P29089 whole entry): T1 sequence (whole entry)
As to the kind of experiment: Binding affinity against angiotensin II receptor type 1 (AT1) from rat liver. The procedure, abridged: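 Compounds were added from DMSO at 100× the final concentration. Samples were filtered on glass-fiber filters presoaked in Tris pH 7.7 with bacitracin and scintillation-counted. Nonspecific binding used 10 μM saralasin. IC50 came from nonlinear mass-action fits of five or six doses or more (mean ± SEM).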

For assay [3], the species on record is Oryctolagus cuniculus. As to the kind of experiment: Inhibition of Angiotensin II induced contraction of isolated rabbit aortic rings. The following applies: Aorta. It is filed as functional. The procedure, abridged: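 Thoracic aortic rings, 4–5 mm, from New Zealand White rabbits (3–4 kg) were held in PSS at 37 °C under 95% O2/5% CO2, with isometric force recorded. Rings were equilibrated 1.5 h, primed with 122 mM KCl and given two 10^-8 M AII control contractions. Compound in DMSO was incubated 10 min before the AII concentration–response was repeated. IC50 is the concentration halving AII contraction relative to the averaged controls.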

By inhibition is commonly meant the share of the control response that was lost under treatment. A higher inhibition goes with strong suppression. Consider `CCCCc1nc(Cl)c(C(=O)OC)n1Cc1ccc(NC(=O)[C@H](Cc2ccccc2)n2cccc2C(=O)OC)cc1`, for which the inhibition in assay [1] came to 15%.

For `CCCCc1nc(Cl)c(CC(=O)OC)n1Cc1ccc(NC(=O)[C@H](Cc2ccccc2)n2cccc2C)cc1`, the inhibition in assay [1] amounted to 14.8%. In assay [1], `CCCCc1nc(Cl)c(CC(=O)OC)n1Cc1ccc(NC(=O)[C@H](Cc2ccccc2)n2ccc(C(=O)OCC)c2)cc1` gave an inhibition of 7.2%. Usually IC50 stands for the concentration needed to halve the response being measured. Low readings indicate inhibition by little substance, high ones a need for much substance. In assay [2], `CCCCc1nc(Cl)c(CO)n1Cc1ccc(NC(=O)[C@H](c2ccccc2)n2cccc2C(=O)OC)cc1` returned an IC50 of 1120 nM. Turning to `CCCCc1nc(Cl)c(CO)n1Cc1ccc(NC(=O)[C@H](Cc2ccccc2)n2cccc2C(=O)O)cc1`, the values for the 50% inhibitory concentration (IC50) in assay [2] and in assay [3] were 180 nM and 17000 nM, respectively. Turning to `CCCCc1nc(Cl)c(CC(=O)O)n1Cc1ccc(NC(=O)[C@H](Cc2ccccc2)n2ccc(C(=O)OCC)c2C)cc1`, the half-maximal inhibitory concentration (IC50) in assay [2] turned out to be 140 nM. On the same count and under the same terms, as for `CCCCc1nc(Cl)c(C(=O)O)n1Cc1ccc(NC(=O)[C@H](Cc2cccs2)n2cccc2)cc1`, the figure is 670 nM; as for `CCCCc1nc(Cl)c(C(=O)O)n1Cc1ccc(NC(=O)[C@H](Cc2cccs2)n2cccc2C(=O)O)cc1`, 180 nM; as for `CCCCc1nc(Cl)c(CO)n1Cc1ccc(NC(=O)C(=O)c2ccccc2)cc1`, 10900 nM. Still for that read-out and setting: as for `CCCCc1nc(Cl)c(CO)n1Cc1ccc(NC(=O)C(C#N)Cc2ccccc2)cc1` (configuration not stated), the figure is 2600 nM. Take `CCCCc1ncc(C(=O)O)n1Cc1ccc(NC(=O)[C@H](Cc2ccccc2)n2cccc2C(=O)O)cc1`: the 50% inhibitory concentration (IC50) in assay [2] was determined as 20 nM; in assay [3] it was 110 nM. As for `CCCCc1nc(Cl)c(CO)n1Cc1ccc(NC(=O)[C@H](CCCC)n2cccc2C(=O)OC)cc1`, in assay [2], the IC50 is 590 nM. In other words, the sub-micromolar range. In assay [1], `CCCCc1nc(Cl)c(C(=O)OC)n1Cc1ccc(NC(=O)[C@H](Cc2cccs2)n2cccc2)cc1` registered an inhibition of 2.5%. For `CCCCc1nc(Cl)c(C(=O)O)n1Cc1ccc(NC(=O)[C@H](Cc2ccccc2)n2cccc2C(=O)O)cc1`, the IC50 in assay [2] was determined as 80 nM; in assay [3], 550 nM. In assay [2], `CCCCc1nc(-n2cccc2)c(C(=O)OCC)n1Cc1ccc(NC(=O)[C@H](Cc2ccccc2)n2cccc2C(=O)O)cc1` gave an IC50 of 2500 nM. In other words, the single-digit micromolar range. On the same count and under the same terms, as for `CCCCc1nc(Cl)c(CC(=O)OC)n1Cc1ccc(NC(=O)[C@H](Cc2cccs2)n2cccc2C(=O)OC)cc1`, the figure is 800 nM; as for `CCCCc1nc(Cl)c(CC(=O)OC)n1Cc1ccc(NC(=O)[C@H](Cc2ccccc2)n2ccc(C(=O)OCC)c2C)cc1`, 1470 nM; as for `CCCCc1nc(Cl)c(C(=O)O)n1Cc1ccc(-c2ccccc2C(=O)O)cc1`, 92 nM.

Turning to `CCCCc1nc(Cl)c(CO)n1Cc1ccc(NC(=O)[C@H](Cc2ccccc2)n2cccc2C(=O)OC)cc1`, the 50% inhibitory concentration (IC50) in assay [2] stood at 210 nM. Consider `CCCCc1nc(Cl)c(CC(=O)OC)n1Cc1ccc(NC(=O)[C@H](Cc2ccccc2)n2cccc2C(=O)OC)cc1`, for which the IC50 in assay [2] is 500 nM. For the compound `CCCCc1nc(-n2cccc2)c(C(=O)O)n1Cc1ccc(NC(=O)[C@H](Cc2ccccc2)n2cccc2C(=O)O)cc1`, the 50% inhibitory concentration (IC50) in assay [2] was 340 nM. The same measure, in the same setting: then `CCCCc1nc(Cl)c(CCC(=O)OC)n1Cc1ccc(NC(=O)[C@H](Cc2ccccc2)n2cccc2C(=O)OC)cc1`, with 210 nM. Regarding `CCCCc1nc(Cl)c(CC(=O)O)n1Cc1ccc(NC(=O)[C@H](Cc2ccccc2)n2ccc(C(=O)OCC)c2)cc1`, the values for the IC50 in assay [2] and in assay [3] were 240 nM and 14000 nM, respectively. In assay [2], `CCCCc1nc(Cl)c(CO)n1Cc1ccc(NC(=O)C(Cc2ccccc2)c2nn[nH]n2)cc1` (configuration not stated) came in with a half-inhibitory concentration (IC50) of 2600 nM.

Compound `CCCCc1nc(Cl)c(CC(=O)O)n1Cc1ccc(NC(=O)[C@H](Cc2cccs2)n2cccc2C(=O)O)cc1` yielded an IC50 in assay [2] of 24 nM. Still for that read-out and setting: as for `CCCCc1nc2c(C)cccc2n1Cc1ccc(NC(=O)[C@H](Cc2ccccc2)n2cccc2C(=O)O)cc1`, the figure is 930 nM; as for `CCCCc1nc(Cl)c(CC(=O)O)n1Cc1ccc(NC(=O)[C@H](Cc2ccccc2)n2cc(C#N)c3ccccc32)cc1`, 1290 nM; as for `CCCCc1nc(Cl)c(CO)n1Cc1ccc(-c2ccccc2C(=O)O)cc1`, 300 nM. Consider `CCCCc1nc(Cl)c(CCC(=O)O)n1Cc1ccc(NC(=O)[C@H](Cc2ccccc2)n2cccc2C(=O)O)cc1`, for which the results for the half-inhibitory concentration (IC50) in assay [2] and in assay [3] were 22 nM and 220 nM, respectively. In assay [2], `CCCCc1nc(Cl)c(CO)n1Cc1ccc(NC(=O)Cn2cccc2C(=O)OC)cc1` displayed an IC50 of 8370 nM. In other words, the single-digit micromolar range. In assay [1], `CCCCc1nc(Cl)c(CO)n1Cc1ccc(NC(=O)[C@H](Cc2ccccc2)n2cccc2)cc1` came in with an inhibition of 8.1%. Still for that read-out and setting: then `CCCCc1nc(Cl)c(C(=O)OC)n1Cc1ccc(NC(=O)[C@H](Cc2cccs2)n2cccc2C(=O)OC)cc1`, with 11%. `CCCCc1nc(Cl)c(CC(=O)O)n1Cc1ccc(NC(=O)[C@H](Cc2ccccc2)n2cccc2C(=O)O)cc1` yielded a concentration for half-maximal inhibition (IC50) in assay [3] of 520 nM. As for `CCCCc1nc(Cl)c(CC(=O)O)n1Cc1ccc(NC(=O)[C@H](Cc2ccccc2)n2cccc2)cc1`, the IC50 in assay [2] worked out at 210 nM; in assay [3], 6300 nM. In assay [1], `CCCCc1nc(Cl)c(CC(=O)O)n1Cc1ccc(NC(=O)CCc2ccccc2)cc1` returned an inhibition of 7.8%. On to `CCCCc1nc(Cl)c(CC(=O)O)n1Cc1ccc(NC(=O)[C@H](Cc2ccccc2)n2c(C)ccc2C)cc1`, for which the IC50 in assay [2] stood at 370 nM. For `CCCCc1nc(Cl)c(CC(=O)O)n1Cc1ccc(NC(=O)[C@H](Cc2ccccc2)n2cccc2C)cc1`, the IC50 stood at 140 nM in assay [2] and 6400 nM in assay [3].

`CCCCc1ncc(C(=O)OC)n1Cc1ccc(NC(=O)[C@H](Cc2ccccc2)n2cccc2C(=O)OC)cc1`: the inhibition in assay [1] is 33%. In assay [2], `CCc1nc2c(C)cc(C)nc2n1Cc1ccc(NC(=O)[C@H](Cc2ccccc2)n2cccc2C(=O)OC)cc1` returned a half-inhibitory concentration (IC50) of 330 nM. This lies in the sub-micromolar range.

The compound `CCc1nc2c(C)cc(C)nc2n1Cc1ccc(NC(=O)[C@H](Cc2ccccc2)n2cccc2C(=O)O)cc1` came in with a concentration for half-maximal inhibition (IC50) in assay [2] of 60 nM. Compared with the last compound, the IC50 is about 5.5-fold lower.
